According to ChEMBL document CHEMBL4334468, “Exploring Mitochondria-Mediated Intrinsic Apoptosis by New Phytochemical Entities: An Explicit Observation of Cytochrome c Dynamics on Lung and Melanoma Cancer Cells” (J Med Chem, 2019):
Activity calls are given as the source filed them. The rule behind the calls is not given here.

Assays:
[1] = tested on: A-375; test: Suppression of cell number in human A375 cells at 20 uM by phase contrast microscopy; assay type: functional, cell-based
[2] = tested on: A-375; test: Inhibition of colony formation in human A375 cells at 1 nM by crystal violet staining based assay; assay type: functional, cell-based
[3] = tested on: A-375; test: Induction of DNA fragmentation in human A375 cells after 4 hrs by agarose gel electrophoresis; assay type: functional, cell-based
[4] = tested on: A549; test: Cytotoxicity in human A549 cells assessed as reduction in cell viability incubated for 24 hrs by MTT assay; assay type: functional, cell-based; conditions: Homo sapiens, A549, 24 h; read-out: IC50
Procedure, shortened: (§1)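 MTT viability assay on A375 melanoma, A549 lung adenocarcinoma and WI-38 normal lung fibroblast cells after 24 and 48 h treatment. IC50 values are in µM, expressed as mean ± SD.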

[5] = tested on: A-375; test: Induction of DNA damage in human A375 cells by SERS spectral analysis; assay type: functional, cell-based
[6] = tested on: A-375; test: Induction of GSH depletion in human A375 cells by fluorimetry; assay type: functional, cell-based
[7] = tested on: A-375; test: Induction of apoptosis in human A375 cells assessed as cytochrome-c release after 6 to 8 hrs by Raman spectral imaging analysis; assay type: functional, cell-based
[8] = tested on: A549; test: Induction of DNA damage in human A549 cells after 4 hrs by Raman spectral imaging analysis; assay type: functional, cell-based
[9] = tested on: A-375; test: Cytotoxicity in human A375 cells assessed as reduction in cell viability incubated for 24 hrs by MTT assay; assay type: functional, cell-based; conditions: Homo sapiens, A-375, 24 h; read-out: IC50; procedure, shortened: as §1
[10] = tested on: A-375; test: Induction of apoptosis in human A375 cells assessed as increase in caspase-3 levels at 1 uM incubated for 12 hrs by spectrofluorometry; assay type: functional, cell-based
[11] = tested on: A549; test: Induction of cell cycle arrest in human A549 cells assessed as accumulation at G2/M phase at 10 nM by propodium iodide staining based flow cytometric analysis (reference value: 7%); assay type: functional
Procedure, shortened: (§2)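 DNA was stained with propidium iodide and analysed by flow cytometry. Histograms give the fraction of cells in G0/G1, S and G2/M phases.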

[12] = Antioxidant activity at 1 to 1000 ug/ml incubated for 90 mins by FRAP assay; assay type: functional
[13] = tested on: A549; test: Induction of apoptosis in human A549 cells assessed as induction of nuclear changes with DNA fragmentation at 1 uM by Hoechst 33342 nuclear staining based assay; assay type: functional, cell-based
Procedure, shortened: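 Hoechst 33342 nuclear staining of treated A549 or A375 cells. Nuclear condensation and fragmentation were examined by fluorescence microscopy against untreated control.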

[14] = tested on: A-375; test: Induction of DNA damage in human A375 cells after 4 hrs by Raman spectral imaging analysis; assay type: functional, cell-based
[15] = tested on: A549; test: Induction of cell cycle arrest in human A549 cells assessed as accumulation at S phase at 10 nM by propodium iodide staining based flow cytometric analysis (reference value: 25%); assay type: functional; procedure, shortened: as §2
[16] = tested on: A549; test: Induction of intracellular ROS generation in human A549 cells by DCFDA dye based fluorescence assay relative to control; assay type: functional, cell-based
Procedure, shortened: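 Intracellular ROS in A549 cells was measured with the DCFDA probe over 1-100 µM, with paclitaxel as positive control. Readout is fold change in fluorescence intensity relative to untreated control.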

[17] = tested on: A549; test: Induction of apoptosis related protein expression in human A549 cells assessed as increase in Bad expression at 20 uM incubated for 12 hrs by apoptosis antibody array; assay type: functional, cell-based
[18] = tested on: A549; test: Cytotoxicity in human A549 cells assessed as reduction in cell viability at 0.001 to 100 uM incubated for 24 to 48 hrs by LDH assay; assay type: functional, cell-based
Procedure, shortened: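 LDH released into the culture medium after plasma membrane damage was quantified and expressed as percentage cytotoxicity.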

[19] = tested on: A-375; test: Induction of apoptosis in human A375 cells at 1 uM by TUNEL assay; assay type: functional, cell-based
[20] = tested on: A-375; test: Induction of morphological changes in human A375 cells assessed as change in shape of cells from spindle to spherical at 1 uM by atomic force microscopy; assay type: functional, cell-based
[21] = tested on: A549; test: Induction of morphological changes in human A549 cells at 20 uM by phase contrast microscopy; assay type: functional, cell-based
[22] = tested on: A549; test: Induction of apoptosis in human A549 cells at 1 uM by acridine orange-ethidium bromide assay; assay type: functional, cell-based
Procedure, shortened: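 Cells were treated at 1 µM and then stained with acridine orange-ethidium bromide. Apoptosis was scored by fluorescence microscopy as a colour shift from green to yellow/red.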

[23] = tested on: A549; test: Induction of cell cycle arrest in human A549 cells assessed as accumulation at G0/G1 phase at 10 nM by propodium iodide staining based flow cytometric analysis (reference value: 68%); assay type: functional; procedure, shortened: as §2
[24] = tested on: A549; test: Antimetastatic activity in human A549 cells assessed as reduction in cell invasion at 10 nM by crystal violet staining based transwell chamber assay; assay type: functional
Procedure, shortened: (§3)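 Invasion was measured in a transwell chamber, with cells moving across Matrigel toward the lower chamber. Invaded cells were imaged and quantified against untreated control.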

[25] = tested on: A-375; test: Inhibition of mitochondrial membrane potential in human A375 cells at 1 uM by TMRE staining based assay; assay type: functional, cell-based
[26] = tested on: A549; test: Induction of apoptosis in human A549 cells assessed as increase in caspase-2 levels at 1 uM incubated for 12 hrs by spectrofluorometry; assay type: functional, cell-based
[27] = tested on: A549; test: Induction of morphological changes in human A549 cells assessed as induction of membrane breakage, blebbing and leakage of intracellular components at 1 uM by atomic force microscopy; assay type: functional, cell-based
[28] = tested on: A-375; test: Antimetastatic activity in human A375 cells assessed as reduction in cell migration at 10 nM by crystal violet staining based transwell chamber assay; assay type: functional
Procedure, shortened: (§4)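 Transwell chamber migration assay. Cells migrating to the lower side were imaged and quantified against untreated control.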

[29] = tested on: A-375; test: Antimetastatic activity in human A375 cells assessed as reduction in cell invasion at 10 nM by crystal violet staining based transwell chamber assay; assay type: functional; procedure, shortened: as §3
[30] = tested on: A549; test: Induction of apoptosis in human A549 cells assessed as increase in caspase-8 levels at 1 uM incubated for 12 hrs by spectrofluorometry; assay type: functional, cell-based
[31] = tested on: A-375; test: Induction of morphological changes in human A375 cells at 20 uM by phase contrast microscopy; assay type: functional, cell-based
[32] = tested on: A549; test: Induction of apoptosis related protein expression in human A549 cells assessed as increase in Bim expression at 20 uM incubated for 12 hrs by apoptosis antibody array; assay type: functional, cell-based
[33] = tested on: A549; test: Induction of DNA fragmentation in human A549 cells after 3 hrs by chemometec-DNA fragmentation assay relative to control; assay type: functional
[34] = tested on: A-375; test: Induction of cell cycle arrest in human A375 cells assessed as accumulation at G2/M phase at 10 nM by propodium iodide staining based flow cytometric analysis; assay type: functional; procedure, shortened: as §2
[35] = tested on: A549; test: Induction of apoptosis in human A549 cells assessed as late apoptotic cells level at 1 uM incubated for 24 hrs by FITC-Annexin V staining based assay (reference value: 0.02%); assay type: functional
[36] = tested on: A549; test: Antimetastatic activity in human A549 cells assessed as reduction in cell migration at 10 nM by crystal violet staining based transwell chamber assay; assay type: functional; procedure, shortened: as §4
[37] = tested on: A549; test: Suppression of cell number in human A549 cells at 20 uM by phase contrast microscopy; assay type: functional, cell-based
[38] = tested on: A549; test: Induction of DNA fragmentation in human A549 cells after 4 hrs by agarose gel electrophoresis; assay type: functional, cell-based
[39] = tested on: A-375; test: Induction of apoptosis in human A375 cells assessed as increase in caspase-8 levels at 1 uM incubated for 12 hrs by spectrofluorometry; assay type: functional, cell-based
[40] = tested on: A-375; test: Induction of apoptosis in human A375 cells assessed as increase in caspase-9 levels at 1 uM incubated for 12 hrs by spectrofluorometry; assay type: functional, cell-based

Structure (SMILES): COc1cc(C2Oc3cc(-c4cc(=O)c5c(O)cc(O)cc5o4)ccc3OC2/C=C2\C(=O)ON=C2c2ccc(Cl)cc2)ccc1O (stereo not given)
- Activity [1]: Active
- inhibition [2]: Active
- Activity [3]: Active
- IC50 [4]: 2 µM
- Activity [5]: Active
- Activity [6]: Active
- Activity [7]: Active
- Activity [8]: Active
- IC50 [9]: 1.2 µM
- Activity [10]: Active
- Activity [11]: 29%
- Activity [12]: inactive
- Activity [13]: Active
- Activity [14]: Active
- Activity [15]: 40%
- Activity [16]: Dose-dependent effect
- Activity [17]: Active
- Activity [18]: Active
- Activity [19]: Active
- Activity [20]: Active
- Activity [21]: Active
- Activity [22]: Active
- Activity [23]: 31%
- Activity [24]: Active
- inhibition [25]: Active
- Activity [26]: Active
- Activity [27]: Active
- Activity [28]: Active
- Activity [29]: Active
- Activity [30]: inactive
- Activity [31]: Active
- Activity [32]: Active
- Activity [33]: 14.5%
- Activity [34]: Active
- Activity [35]: 38%
- Activity [36]: Active
- Activity [37]: Active
- Activity [38]: Active
- Activity [39]: inactive
- Activity [40]: Active
